LYP inh 2: blocks human PTPN22 phosphatase activity | recombinant LYP catalytic domain, DiFMUP fluorescence | inhibition, % at 2 µM | 96,000 compounds, 0.21% hits | AID 640;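 active = inhibition at 2 µM at or above a set limit, the screen mean plus 3 SD, cut at about 24% in these data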
PLK1 inh: inhibitors of human PLK1 kinase. 97,000 compounds, 0.53% hits. recombinant PLK1 kinase, TR-FRET peptide phosphorylation. inhibition, % at 10 µM. P53350;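 active = inhibition of 50% or more in the single-concentration screen; inactive = inhibition below 50%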
Target sequence (P53350 whole entry, looked up): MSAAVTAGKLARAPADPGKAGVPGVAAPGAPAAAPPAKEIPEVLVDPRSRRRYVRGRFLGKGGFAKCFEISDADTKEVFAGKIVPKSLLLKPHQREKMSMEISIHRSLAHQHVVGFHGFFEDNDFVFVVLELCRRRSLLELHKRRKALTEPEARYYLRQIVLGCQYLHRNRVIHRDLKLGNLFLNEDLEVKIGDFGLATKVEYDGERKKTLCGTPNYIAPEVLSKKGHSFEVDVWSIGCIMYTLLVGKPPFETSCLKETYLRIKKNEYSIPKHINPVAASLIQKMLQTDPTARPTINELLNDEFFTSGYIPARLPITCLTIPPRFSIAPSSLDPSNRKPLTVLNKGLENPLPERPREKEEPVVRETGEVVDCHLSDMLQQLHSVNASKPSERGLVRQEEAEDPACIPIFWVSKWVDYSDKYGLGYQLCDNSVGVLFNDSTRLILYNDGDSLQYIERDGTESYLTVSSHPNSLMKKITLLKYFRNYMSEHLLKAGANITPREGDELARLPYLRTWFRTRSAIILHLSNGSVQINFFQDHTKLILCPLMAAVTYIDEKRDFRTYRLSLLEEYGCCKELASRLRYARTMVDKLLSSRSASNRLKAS
HIV Rev-RRE inh: disrupts HIV-1 Rev binding to RRE RNA. 97,000 compounds, 0.79% hits. P05866. AID 704. inhibition, % at 8 µM. Rev peptide-RRE RNA binding, FRET;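 active = inhibition above the screen-wide mean plus 3 SD, cut at about 35% in these data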
Target sequence (P05866 whole entry, looked up): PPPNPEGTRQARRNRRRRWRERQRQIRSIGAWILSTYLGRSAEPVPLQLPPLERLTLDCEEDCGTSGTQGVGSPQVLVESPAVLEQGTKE
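Test system – labelled RRE RNA duplex and labelled Rev peptide · Signal – fluorescein-to-Cy5 FRET, 480 nm excitation · Evaluation – % inhibition of FRET ratio versus controls · Benchmarks – DMSO low control, neomycin B high control · Incubation – 5 min RNA-compound premix plus 15 min binding step, 25 °C · Medium – HEPES pH 7.5 salt buffer with EDTA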
Plk1 PBD FP: blocks phosphopeptide binding to human Plk1 polo box domain; P53350; Plk1 PBD phosphopeptide binding, fluorescence polarization; inhibition, %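 (tested at about 20 µM)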; 97,000 compounds, 0.13% hits; AID 693; in the data active = inhibition above about 34%, passing the limit was not always enough
EphB4 ephrin blk: antagonists of human EphB4-ephrin-B2 interaction; P54760; 97,000 compounds, 0.15% hits; EphB4 LBD / TNYL-RAW-Alexa532 peptide, fluorescence polarization; inhibition, % at 7 µM; AID 720;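 active = inhibition above the screen-wide mean inhibition plus 3 SD, cut at about 15% in these data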
LYP act: increases human PTPN22 phosphatase activity; Q9Y2R2; recombinant LYP, DiFMUP fluorescence; 0 = plate median, 100 = signal doubled; activation, % at 2 µM; 96,000 compounds, 0.11% hits; AID 697;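 active = activation at 2 µM above a set limit, the mean plus 5 SD, cut at about 37% in these data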
PLK1 confirm: PLK1 (human) kinase inhibition, confirmed; shares compounds with PLK1 inh; AID 744; inhibition, % at 10 µM; 210 compounds, 20% hits; recombinant PLK1 kinase, TR-FRET peptide phosphorylation;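 active = inhibition at or above 50% in each of two repeat confirmation tests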
TR-FRET interf: Plk1 assay compound interference counter-screen hit. shares compounds with PLK1 inh. Plk1 TR-FRET assay interference, compound added post-reaction. inhibition (interference), % at 10 µM. 210 tested, under 10 active. AID 756;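 active = both duplicate runs show 50% or greater inhibition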
A number is an active result; – = inactive; · = no result given. A selection: hits, their analogues and other compounds. The true share with any hit is near 1.8%.

SMILES | LYP inh 2 | PLK1 inh | HIV Rev-RRE inh | Plk1 PBD FP | EphB4 ephrin blk | LYP act | PLK1 confirm | TR-FRET interf
CC(Oc1ccc(Cl)cc1Cl)C(=O)NCCCN1CCOCC1 (stereo not drawn) | · | 74 | – | – | – | · | – | –
COc1ccc(S(=O)(=O)NNC(=O)c2csc(-n3nc(C)cc3C(F)(F)F)n2)cc1 | – | – | – | – | – | – | · | ·
O=C(c1ccco1)N1CCN=C1SCc1ccccc1F | · | 78 | – | – | – | · | – | –
COc1cccc(Nc2ncnc3nc[nH]c23)c1 | – | 84 | – | – | – | – | 70 | –
O=c1[nH]cnc2sc(-c3ccccc3)cc12 | – | 78 | – | – | – | – | 68 | –
O=C(O)CCc1ccc(-c2cccs2)n1-c1ccc(C(=O)O)cc1 | · | 96 | – | – | – | · | – | –
O=C(CSc1nnc(-c2ccc(Cl)s2)o1)N1CCc2ccccc21 | – | – | – | – | – | – | · | ·
O=C(c1ccco1)N1CCN=C1SCc1cccnc1 | – | – | – | – | – | – | · | ·
CCOC(=O)c1c(-c2ccncc2)csc1N | – | 70 | – | – | – | – | 66 | –
Cc1cc(C(=O)N/N=C/c2cccc(Cl)c2Cl)no1 | – | 88 | – | – | – | – | – | –
O=C(O)C1CCCCC1C(=O)NCc1cn2ccccc2n1 (stereo not drawn) | · | 71 | – | – | – | · | – | –
Cc1ccc(Cn2ccc(NC(=O)CCSc3nc(-c4ccco4)cc(C(F)(F)F)n3)n2)cc1 | – | – | – | – | – | – | · | ·
O=C1c2ccccc2C(=O)N1CCN1CCCCC1 | – | – | – | – | – | – | · | ·
CC(=O)c1cccc(-n2c(CCC(=O)O)ccc2-c2cccs2)c1 | – | – | – | – | – | – | · | ·
CC1CCN(c2ncnc3c2cnn3-c2ccccc2)CC1 | · | 75 | – | – | – | · | – | –
Cc1ccccc1-c1nc(CS(=O)CC(=O)NCc2ccccc2)c(C)o1 (stereo not drawn) | · | 79 | – | – | – | · | – | –
CCOC(=O)C1=C(CSc2nc3c(cc2C#N)CN(C)CC3)OC(N)=C(C#N)C1c1ccc(Cl)cc1 (stereo not drawn) | – | 116 | 58 | – | – | – | – | –
CCOC(=O)c1c(NC(=S)Nc2ccccc2)sc2c1CCCCC2 | – | – | – | – | – | – | · | ·
Cc1oc2ncnc(N)c2c1C | – | 76 | – | – | – | – | 68 | –
O=C(c1ccc(F)cc1)N1CCN(c2cc(=O)[nH]nc2-c2ccccc2)CC1 | – | 125 | – | – | – | – | – | –
Cc1cccc(-n2ncc3c(NCCc4ccc(S(N)(=O)=O)cc4)ncnc32)c1 | · | 71 | – | – | – | · | – | –
CNC(=O)c1nnn(Cc2ccccc2)c1NC(=O)C(F)(F)F | – | – | – | – | – | – | · | ·
O=C(N/N=C/c1cccc(Cl)c1Cl)Nc1ccccc1 | – | – | – | – | – | – | · | ·
O=C(CSc1n[nH]c(-c2ccc(Cl)cc2Cl)n1)Nc1ccccn1 | – | 78 | – | – | – | – | 74 | –
CCCn1cc(SCC(=O)NCc2ccco2)c2ccccc21 | – | – | – | – | – | – | · | ·
SMILES | LYP inh 2 | PLK1 inh | HIV Rev-RRE inh | Plk1 PBD FP | EphB4 ephrin blk | LYP act | PLK1 confirm | TR-FRET interf
COc1ccccc1Nc1nc(N)nc(CN2CCOCC2)n1 | · | 72 | – | – | – | · | – | –
CCOC(=O)C1=C(CSc2nc(C)cc(C)c2C#N)OC(N)=C(C#N)C1c1ccccc1 (stereo not drawn) | – | – | – | – | – | – | · | ·
CCc1nc(SCC(=O)c2cccs2)c2oc3ccccc3c2n1 | – | – | – | – | – | – | · | ·
CCOCCCNC(=O)c1cn(C)c2ccc(S(=O)(=O)N(C)C3CCCCC3)cc2c1=O | – | – | – | – | – | – | · | ·
CCOc1ccccc1N(CC(=O)Nc1ccccc1C(=O)NCc1ccco1)S(C)(=O)=O | – | – | – | – | – | – | · | ·
N#C/C(=N\Nc1c(Cl)cccc1Cl)C(=O)NN | – | 79 | – | – | – | – | 77 | –
CC(C)(C)c1ccc(/C([O-])=C(/C(=S)NCc2ccco2)[n+]2ccccc2)cc1 | – | – | – | – | – | – | · | ·
Cc1ccccc1C(=O)NNC(=S)NC(=O)c1ccc(Cl)cc1Cl | – | – | – | – | – | – | · | ·
Cc1oc(-c2ccc(Cl)cc2)nc1CS(=O)CC(=O)NCCCN(C)C1CCCCC1 (stereo not drawn) | – | – | – | – | – | – | · | ·
Cc1nc(-c2ccc3c(c2)OCO3)cs1 | – | – | – | – | – | – | · | ·
O=C(COc1ccc(Cl)cc1)N/N=C/CCc1ccccc1 | – | – | – | – | – | – | · | ·
CCCN1C(=O)c2cc(C(=O)NC3CCCCCC3)ccc2C1O (stereo not drawn) | – | – | – | – | – | – | · | ·
COc1cccc(-c2nc(CS(=O)CC(=O)NCc3ccc4c(c3)OCO4)c(C)o2)c1 (stereo not drawn) | · | 75 | – | – | – | · | – | –
CCOC(=O)N1CCN(c2c(N3CCc4ccccc43)c(=O)c2=O)CC1 | · | 77 | – | – | – | · | – | –
CCN(CC)S(=O)(=O)c1ccc(C(=O)OCCN2C(=O)CCC2=O)cc1 | · | 74 | – | – | – | · | – | –
Cc1ccc(Nc2ncnc3nc[nH]c23)cc1Cl | – | 76 | – | – | – | – | – | –
CCCCCC(C)n1[nH]c(=O)c2c(C)cc(C)nc21 (stereo not drawn) | · | 86 | – | – | – | · | – | –
CCOc1ccc(C(=O)C2CCN(C(=O)c3ccccc3C(=O)O)CC2)cc1 | – | – | – | – | – | – | · | ·
CNC(=O)CN(c1ccc(F)cc1)S(=O)(=O)c1cc(C)ccc1OC | – | – | – | – | – | – | · | ·
Cc1ccc(C2(c3ccc(C)cc3)CC2C(=O)Nc2ccc([N+](=O)[O-])cc2O)cc1 (stereo not drawn) | – | – | – | – | – | – | · | ·
COCCn1c(C)cc(C(=O)CSc2nnc3ccccn23)c1C | · | 72 | – | – | – | · | – | –
N#Cc1c(-c2ccc3c(c2)OCO3)csc1N | – | 72 | – | – | – | – | 66 | –
O=C(NCc1ccc2c(c1)OCO2)Oc1ccccc1 | · | 83 | – | – | – | · | – | –
Nc1nc2ccc([N+](=O)[O-])c(N)c2s1 | – | 76 | – | – | – | – | 75 | –
CCCc1cc(C(N)=O)c(NC(=O)c2ccco2)s1 | – | 127 | – | – | – | – | – | –
SMILES | LYP inh 2 | PLK1 inh | HIV Rev-RRE inh | Plk1 PBD FP | EphB4 ephrin blk | LYP act | PLK1 confirm | TR-FRET interf
Cn1cccc1Cc1nnc(SCC(=O)Nc2ccc3c(c2)OCCO3)n1CCc1ccccc1 | – | – | – | – | – | – | · | ·
CCCCNC(=O)CS(=O)Cc1nc(-c2cccc(C)c2)oc1C (stereo not drawn) | – | – | – | – | – | – | · | ·
Cc1cc2c(ccc3[nH]onc32)n1 | – | 72 | – | – | – | – | – | –
Cc1nc(-c2cccnc2)sc1C(N)=O | – | 76 | – | – | – | – | – | –
Cc1nn(C)c(C)c1S(=O)(=O)N1CCCC(C(=O)NCC2COc3ccccc3O2)C1 (stereo not drawn) | – | – | – | – | – | – | · | ·
O=c1[nH]cnc2scc(-c3cccs3)c12 | – | 73 | – | – | – | – | 65 | –
